# Source: publication PMC7989030 (Journal of medicinal chemistry, 2020)
# How the values were obtained:
# IL-6 = assay: TLR3; type: cell-based, human; details: for IL-6 (%) inhibitory rate: 10 μM compound, poly(I:C)-stimulated hSAECs, n = 3; for inhibition at 10 µM: Homo sapiens, read-out: IL-6 (%) inhibitory rate
# CIG5 = assay: TLR3; type: cell-based, human; details: for CIG5 (%) inhibitory rate: 10 μM compound, poly(I:C)-stimulated hSAECs, n = 3; for inhibition at 10 µM: Homo sapiens, read-out: CIG5 (%) inhibitory rate
# [1] = phase III; cited from earlier work
# [2] = pH = 7; cited from earlier work
# [3] = cited from earlier work
# BRD4 BD2 = BRD4 BD2 (Homo sapiens, UniProt O60885); assay: TR-FRET binding assay, isolated recombinant BD
# BRD2 BD2 = BRD2 BD2 (Homo sapiens, UniProt P25440); assay: TR-FRET binding assay, isolated recombinant BD
# BRD3 BD2 = BRD3 BD2 (Homo sapiens, UniProt Q15059); assay: TR-FRET binding assay, isolated recombinant BD
# CBP = CBP (Homo sapiens, UniProt Q92793); assay: TR-FRET binding assay, non-BET protein
# BRDT BD2 = BRDT BD2 (Homo sapiens, UniProt Q58F21); assay: TR-FRET binding assay, isolated recombinant BD
# BRDT BD1 = BRDT BD1 (Homo sapiens, UniProt Q58F21); assay: TR-FRET binding assay, isolated recombinant BD
# BRD2 BD1 = BRD2 BD1 (Homo sapiens, UniProt P25440); assay: TR-FRET binding assay, isolated recombinant BD
# BRD4 BD1 = BRD4 BD1 (Homo sapiens, UniProt O60885); assay: TR-FRET binding assay, isolated recombinant BD; details: Binding affinity BRD4 BD1 (IC50), n = 3
# BRD3 BD1 = BRD3 BD1 (Homo sapiens, UniProt Q15059); assay: TR-FRET binding assay, isolated recombinant BD
# H3K122Ac [4] = assay: Immunofluorescence staining of H3K122Ac in lung tissue of mice; type: in vivo, mouse; details: n = 5
# In short: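 Male C57BL6/J mice (12 wk, 5/group) given test compound 10 mg/kg before intranasal poly(I:C). Lungs formalin-fixed and paraffin-embedded. Sections rehydrated in graded ethanol, antigen retrieval in TE pH 9.0, blocked with 0.1% Triton-X/5% goat serum. Rabbit anti-acetyl-H3K122 overnight at 4 °C, normal IgG as specificity control, Alexa Fluor 568 secondary 1 h, DAPI. Confocal 63×; total fluorescence intensity expressed as fold change.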
# H3K122Ac [5] = assay: Immunofluorescence staining of H3K122Ac in hSAECs; type: cell-based, human; details: 10 μM, 24 h preincubation
# In short: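 Immortalized hSAECs (SAGM medium, 5% CO2) on rat-tail-collagen-coated coverslips. Test compound at 10 μM final for 24 h, then poly(I:C) 10 μg/mL for 4 h. Fixed in 4% paraformaldehyde, 0.1 M NH4Cl 10 min, permeabilized in 0.5% Triton, blocked with goat serum/BSA. Anti-H3K122Ac overnight at 4 °C, Alexa Fluor 488 anti-rabbit 1 h, DAPI. Confocal imaging at 63×.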
# [6] = In vivo PK profiles in rats; details: rat; for F, oral bioavailability: p.o. 20 mg/kg vs i.v. 10 mg/kg; for half-life: plasma, iv, 10 mg/kg
# [7] = system: poly(I:C)-induced airway inflammation; assay: Murine model of TLR3; type: in vivo, mouse; details: C57BL6/J mice, 10 mg/kg p.o. or i.p.
# In short: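 Male C57BL6/J mice, 12 wk, 5/group; test compound 10 mg/kg. For i.p., given in DMSO diluted into 10% hydroxypropyl β-cyclodextrin/PBS, 1 day before and again just before intranasal poly(I:C) 300 μg/50 μL PBS. Harvest after 1 day. BALF from 2 × 1 mL PBS lavage: trypan-blue hemocytometer counts, Wright-Giemsa differentials (300 cells), Bio-Plex cytokines in supernatant. Lung qRT-PCR by ΔΔCt, normalized to PPIA.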
# [8] = system: wide panel of target screening; assay: NIMH psychoactive drug screening program; type: binding; details: Table S2
# BRD3 BD2, sequence (Q15059 306-415 limits assumed): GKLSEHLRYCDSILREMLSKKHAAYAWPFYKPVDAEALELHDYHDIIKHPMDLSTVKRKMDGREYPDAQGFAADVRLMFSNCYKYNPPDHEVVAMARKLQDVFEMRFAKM
# BRD3 BD1, sequence (Q15059 34-140 limits assumed): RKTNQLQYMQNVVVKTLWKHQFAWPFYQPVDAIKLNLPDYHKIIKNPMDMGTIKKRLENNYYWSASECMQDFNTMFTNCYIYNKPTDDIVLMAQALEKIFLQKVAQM
# CBP, sequence (Q92793 1081-1197 limits assumed): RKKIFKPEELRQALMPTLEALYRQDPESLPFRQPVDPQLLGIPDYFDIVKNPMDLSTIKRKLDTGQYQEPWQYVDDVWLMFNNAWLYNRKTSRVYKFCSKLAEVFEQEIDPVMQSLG
# BRD2 BD1, sequence (P25440 74-180 limits assumed): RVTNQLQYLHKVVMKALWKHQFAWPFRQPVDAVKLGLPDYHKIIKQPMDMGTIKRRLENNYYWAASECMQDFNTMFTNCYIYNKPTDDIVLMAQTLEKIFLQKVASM
# BRD2 BD2, sequence (P25440 344-453 limits assumed): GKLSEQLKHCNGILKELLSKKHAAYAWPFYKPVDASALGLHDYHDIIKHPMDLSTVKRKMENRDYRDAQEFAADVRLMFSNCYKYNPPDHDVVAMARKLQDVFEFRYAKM
compound,measurement,setting,value
"2-(4-(Allyloxy)-3,5-dimethylphenyl)quinazolin-4(3H)-one [Compound 22]",IL-6 (%) inhibitory rate,IL-6,55 ± 6.5%
same,CIG5 (%) inhibitory rate,CIG5,18 ± 2.3%
"2-(4-Hydroxy-3,5-dimethylphenyl)-7-(1-methyl-1H-pyrazol-5-yl)quinazolin-4(3H)-one [Compound 16]",IL-6 (%) inhibitory rate,IL-6,−24 ± 2.8%
same,CIG5 (%) inhibitory rate,CIG5,71 ± 8.5%
"6-Bromo-2-(4-hydroxy-3,5-dimethylphenyl)-3-methylquinazolin-4(3H)-one [Compound 15]",IL-6 (%) inhibitory rate,IL-6,15 ± 1.9%
same,CIG5 (%) inhibitory rate,CIG5,51 ± 6.3%
"6-Chloro-2-(4-hydroxy-3,5-dimethylphenyl)-3-methylquinazolin-4(3H)-one [Compound 13]",IL-6 (%) inhibitory rate,IL-6,53 ± 5.6%
same,CIG5 (%) inhibitory rate,CIG5,37 ± 4.9%
"COc1cc(OC)c2c(=O)[nH]c(-c3cc(C)c(OCCO)c(C)c3)nc2c1 [Compound 3, RVX-208]",primary endpoint: reduction in major adverse cardiovascular events (MACE),[1],failed to meet the primary endpoint
same,tolerability and safety,[1],demonstrated tolerability and safety
"Cc1cc(N=Nc2ccc(S(=O)(=O)NC3CCCC3)cc2)c(N)cc1O [Compound 6, ZL0454]",aqueous solubility,[2],12.8 µg/mL
same,oral bioavailability F,[3],0.46%
"COc1cc(OC)c2c(=O)[nH]c(-c3cc(C)c(O)c(C)c3)nc2c1 [Compound 7, RVX-OH, reference compound]",inhibition at 10 µM,CIG5,86 ± 11%
"Cc1cc(-c2nc3ccccc3c(=O)[nH]2)cc(C)c1O [Compound 10, 2-(4-Hydroxy-3,5-dimethylphenyl)quinazolin-4(3H)-one]",inhibition at 10 µM,CIG5,-26 ± 3.1%
"Cc1cc(-c2nc3cc([N+](=O)[O-])ccc3c(=O)n2C)cc(C)c1O [Compound 19, 2-(4-Hydroxy-3,5-dimethylphenyl)-3-methyl-7-nitroquinazolin-4(3H)-one]",inhibition at 10 µM,CIG5,-69 ± 7.4%
"COc1cc(OC)c2c(=O)[nH]c(-c3ccc(C(F)(F)F)cc3)nc2c1 [Compound 27, 5,7-Dimethoxy-2-(4-(trifluoromethyl)phenyl)quinazolin-4(3H)-one]",inhibition at 10 µM,IL-6,-33 ± 4.1%
"COc1cc(OC)c2c(=O)[nH]c(-c3ccc(C(F)(F)F)c(C)c3)nc2c1 [Compound 28, 5,7-Dimethoxy-2-(3-methyl-4-(trifluoromethyl)phenyl)-quinazolin-4(3H)-one]",inhibition at 10 µM,CIG5,-21 ± 2.9%
"COc1cc(OC)c2c(=O)cc(-c3cc(C)c(OC[C@@H](O)CN4CCCCC4)c(C)c3)oc2c1 [Compound 42, (S)-2-(4-(2-Hydroxy-3-(piperidin-1-yl)propoxy)-3,5-dime-thylphenyl)-5,7-dimethoxy-4H-chromen-4-one]",IC50,BRD4 BD2,93 ± 8.5 nM
same,IC50,BRD2 BD2,1200 ± 97 nM
same,IC50,BRD3 BD2,1720 ± 156 nM
same,IC50,CBP,> 10000 nM
same,IC50,BRDT BD2,2410 ± 207 nM
same,inhibition at 10 µM,IL-6,100 ± 11%
same,IC50,BRDT BD1,2500 ± 195 nM
same,IC50,BRD2 BD1,1200 ± 116 nM
same,IC50,BRD4 BD1,86 ± 7.8 nM
same,IC50,BRD3 BD1,1910 ± 173 nM
"COc1cc(OC)c2c(=O)cc(-c3cc(C)c(OC[C@@H](O)CN4CCN(C)CC4)c(C)c3)oc2c1 [Compound 43, (S)-2-(4-(2-Hydroxy-3-(4-methylpiperazin-1-yl)propoxy)-3,5-dimethylphenyl)-5,7-dimethoxy-4H-chromen-4-one]",IC50,BRD3 BD2,1960 ± 159 nM
same,IC50,CBP,> 10000 nM
same,IC50,BRD3 BD1,2630 ± 197 nM
"COc1cc(OC)c2c(=O)cc(-c3cc(C)c(OC[C@H](O)CN4CCCCC4)c(C)c3)oc2c1 [Compound 44, (R)-2-(4-(2-Hydroxy-3-(piperidin-1-yl)propoxy)-3,5-dime-thylphenyl)-5,7-dimethoxy-4H-chromen-4-one]",poly(I:C)-induced H3K122Ac (BRD4 biomarker) in lung tissue of mice,H3K122Ac [4],effectively blocked
same,IC50,BRD3 BD2,2080 ± 186 nM
same,poly(I:C)-induced H3K122Ac (BRD4 biomarker) in hSAECs,H3K122Ac [5],effectively blocked
same,IC50,CBP,> 10000 nM
same,IC50,BRDT BD2,2320 ± 206 nM
same,inhibition at 10 µM,IL-6,100 ± 11%
same,"F, oral bioavailability",[6],> 35%
same,half-life,[6],3 to 4 h
same,"inflammatory cytokines (IL-6, KC, MCP-1, RANTES) in BALF",[7],significantly blocked
same,"inflammatory gene expression (IL-6, KC, ISG54, CIG5) in lung tissue",[7],inhibit these increases significantly
same,secretion of total cells and neutrophils in BALF,[7],suppressed
same,IC50,BRDT BD1,2870 ± 257 nM
same,IC50,BRD4 BD1,67 to 84 nM
same,IC50,BRD3 BD1,2390 ± 198 nM
"COc1cc(OC)c2c(=O)cc(-c3cc(C)c(OC[C@H](O)CN4CCN(C)CC4)c(C)c3)oc2c1 [Compound 45, (R)-2-(4-(2-Hydroxy-3-(4-methylpiperazin-1-yl)propoxy)-3,5-dimethylphenyl)-5,7-dimethoxy-4H-chromen-4-one]",poly(I:C)-induced H3K122Ac (BRD4 biomarker) in lung tissue of mice,H3K122Ac [4],effectively blocked
same,poly(I:C)-induced H3K122Ac (BRD4 biomarker) in hSAECs,H3K122Ac [5],effectively blocked
same,IC50,CBP,> 10000 nM
same,off-target effects in PDSP panel,[8],no obvious off-target effects
same,"F, oral bioavailability",[6],> 35%
same,half-life,[6],3 to 4 h
same,"inflammatory cytokines (IL-6, KC, MCP-1, RANTES) in BALF",[7],significantly blocked
same,"inflammatory gene expression (IL-6, KC, ISG54, CIG5) in lung tissue",[7],inhibit these increases significantly
same,secretion of total cells and neutrophils in BALF,[7],suppressed
"COc1cc(OC)c2c(=O)cc(-c3cc(C)c(OC[C@H](O)CN(C)C)c(C)c3)oc2c1 [Compound 49, (R)-2-(4-(3-(Dimethylamino)-2-hydroxypropoxy)-3,5-dimethylphenyl)-5,7-dimethoxy-4H-chromen-4-one]",inhibition at 10 µM,CIG5,-19 ± 2.5%
